In assay [1] the target is Fibroblast growth factor 1 (Homo sapiens, UniProt P05230). Description: Binding affinity to FGF1 by surface plasmon resonance-based solution affinity assay. The essentials: (§1)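 Dissociation constants (Kd) for ligand binding to FGF-1, FGF-2 and VEGF were determined by an SPR solution affinity assay. Some entries come from a single measurement only.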
Assay [2] addresses Fibroblast growth factor 2 (Homo sapiens, UniProt P09038). Description: Binding affinity to FGF2 by surface plasmon resonance-based solution affinity assay. The method in brief:
as §1
For orientation: In SPR one partner is held on a chip, and binding of the other changes the refractive index at the surface.

Assay [3] concerns the target T1, Vascular endothelial growth factor A, long form (Homo sapiens, UniProt P15692).
T1 sequence (P15692 whole entry): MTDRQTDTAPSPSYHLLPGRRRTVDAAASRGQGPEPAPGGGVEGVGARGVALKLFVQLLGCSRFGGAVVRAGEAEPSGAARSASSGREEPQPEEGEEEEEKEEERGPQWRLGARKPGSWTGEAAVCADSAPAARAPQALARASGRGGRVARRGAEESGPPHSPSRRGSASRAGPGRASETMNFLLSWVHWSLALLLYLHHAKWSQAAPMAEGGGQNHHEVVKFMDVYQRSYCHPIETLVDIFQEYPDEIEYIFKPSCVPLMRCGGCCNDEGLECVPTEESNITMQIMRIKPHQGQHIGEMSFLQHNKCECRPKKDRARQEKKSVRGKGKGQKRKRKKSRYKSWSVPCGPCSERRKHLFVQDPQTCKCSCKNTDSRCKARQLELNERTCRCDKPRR
In words: Binding affinity to VEGF by surface plasmon resonance-based solution affinity assay. The essentials:
as §1

Chain of Fibroblast growth factor 2 (P09038 143-288 limits assumed): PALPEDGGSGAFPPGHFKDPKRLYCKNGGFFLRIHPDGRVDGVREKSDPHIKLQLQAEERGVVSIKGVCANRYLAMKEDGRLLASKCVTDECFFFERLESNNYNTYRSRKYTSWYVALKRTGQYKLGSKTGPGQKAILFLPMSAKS
Chain of Fibroblast growth factor 1 (P05230 whole entry): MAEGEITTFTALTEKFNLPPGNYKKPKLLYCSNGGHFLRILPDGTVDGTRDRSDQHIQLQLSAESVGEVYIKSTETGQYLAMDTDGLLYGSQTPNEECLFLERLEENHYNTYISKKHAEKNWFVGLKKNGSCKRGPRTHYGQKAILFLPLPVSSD

In the case of `CO[C@H]1O[C@H](CNC(=O)CN(C(C)=O)c2ccccc2)[C@@H](OS(=O)(=O)O)[C@H](OS(=O)(=O)O)[C@@H]1OS(=O)(=O)O`, the dissociation constant Kd in assay [1] was found to be 196 µM; in assay [2], 480 µM; in assay [3], 76 µM.

Take `CO[C@H]1O[C@H](CNC(=O)CN(Cc2ccccc2)C(C)=O)[C@@H](OS(=O)(=O)O)[C@H](OS(=O)(=O)O)[C@@H]1OS(=O)(=O)O`: the Kd in assay [1] is 140 µM; in assay [2], 192 µM; in assay [3] it was 77 µM.

Take `CO[C@H]1O[C@H](CNC(=O)CN(CCc2ccccc2)C(C)=O)[C@@H](OS(=O)(=O)O)[C@H](OS(=O)(=O)O)[C@@H]1OS(=O)(=O)O`: the dissociation constant (Kd) in assay [1] stood at 224 µM; in assay [2], 680 µM; in assay [3], 109 µM.

As for `CO[C@H]1O[C@H](CNC(=O)CN(C(C)=O)C2CCCCC2)[C@@H](OS(=O)(=O)O)[C@H](OS(=O)(=O)O)[C@@H]1OS(=O)(=O)O`, the dissociation constant Kd in assay [1] was 310 µM; in assay [2], 413 µM; in assay [3], 1700 µM.

Take `CO[C@H]1O[C@H](CNC(=O)CN(C(C)=O)C2CCCCCC2)[C@@H](OS(=O)(=O)O)[C@H](OS(=O)(=O)O)[C@@H]1OS(=O)(=O)O`: the dissociation constant Kd is 370 µM in assay [1], 410 µM in assay [2] and 3000 µM in assay [3].

As for `CO[C@H]1O[C@H](CNC(=O)CN(C(C)=O)C2CCCCCCCCCCC2)[C@@H](OS(=O)(=O)O)[C@H](OS(=O)(=O)O)[C@@H]1OS(=O)(=O)O`, the Kd in assay [1] is 265 µM; in assay [2], 480 µM; in assay [3] it was 1200 µM.

With `CCCCC1CCC(N(CC(=O)NC[C@H]2O[C@H](OC)[C@@H](OS(=O)(=O)O)[C@@H](OS(=O)(=O)O)[C@@H]2OS(=O)(=O)O)C(C)=O)CC1` (stereo not given in full), the dissociation constant Kd in assay [1] was determined as 243 µM; in assay [2], 540 µM; in assay [3], 1000 µM.

As for `CO[C@H]1O[C@H](CNC(=O)CNC(=O)Cc2cccc(Cl)c2)[C@@H](OS(=O)(=O)O)[C@H](OS(=O)(=O)O)[C@@H]1OS(=O)(=O)O`, the dissociation constant (Kd) came to 37 µM in assay [1], 430 µM in assay [2] and 45.3 µM in assay [3].

Take `CO[C@H]1O[C@H](CNC(=O)CN(CCOS(=O)(=O)O)C(C)=O)[C@@H](OS(=O)(=O)O)[C@H](OS(=O)(=O)O)[C@@H]1OS(=O)(=O)O`: the figures for the Kd in assay [1], in assay [2] and in assay [3] were 95 µM, 240 µM and 280 µM, respectively.

For `CCN(CC(=O)NC[C@H]1O[C@H](OC)[C@@H](OS(=O)(=O)O)[C@@H](OS(=O)(=O)O)[C@@H]1OS(=O)(=O)O)C(=O)COS(=O)(=O)O`, the Kd in assay [1] is 174 µM; in assay [3], 512 µM.

Take `CCN(CC(=O)NC[C@H]1O[C@H](OC)[C@@H](OS(=O)(=O)O)[C@@H](OS(=O)(=O)O)[C@@H]1OS(=O)(=O)O)C(=O)CCC(=O)O`: the dissociation constant (Kd) in assay [1] was 338 µM; in assay [2] it was 291 µM; in assay [3] it was 207 µM.

Take `CCN(CC(=O)NC[C@H]1O[C@H](OC)[C@@H](OS(=O)(=O)O)[C@@H](OS(=O)(=O)O)[C@@H]1OS(=O)(=O)O)C(=O)CCCCC(=O)O`: the results for the Kd in assay [1], in assay [2] and in assay [3] were 160 µM, 480 µM and 104 µM, respectively.

As for `CCN(CC(=O)NC[C@H]1O[C@H](OC)[C@@H](OS(=O)(=O)O)[C@@H](OS(=O)(=O)O)[C@@H]1OS(=O)(=O)O)C(=O)CCCCCCCCCOS(=O)(=O)O`, the Kd in assay [1] is 111 µM; in assay [2], 240 µM; in assay [3] it was 545 µM.

Take `CCN(CC(=O)NC[C@H]1O[C@H](OC)[C@@H](OS(=O)(=O)O)[C@@H](OS(=O)(=O)O)[C@@H]1OS(=O)(=O)O)C(=O)c1ccccc1`: the dissociation constant (Kd) in assay [1] turned out to be 366 µM; in assay [2], 480 µM; in assay [3], 1100 µM.

Take `CCN(CC(=O)NC[C@H]1O[C@H](OC)[C@@H](OS(=O)(=O)O)[C@@H](OS(=O)(=O)O)[C@@H]1OS(=O)(=O)O)C(=O)CCc1ccccc1`: in assay [3], the equilibrium dissociation constant (Kd) was 596 µM.

Regarding `CCN(CC(=O)NC[C@H]1O[C@H](OC)[C@@H](OS(=O)(=O)O)[C@@H](OS(=O)(=O)O)[C@@H]1OS(=O)(=O)O)C(=O)CCCc1ccccc1`, the Kd in assay [1] is 500 µM; in assay [2] it was 400 µM; in assay [3], 81 µM.

Regarding `CC(=O)N(CC(=O)NCCO[C@H]1O[C@H](COS(=O)(=O)O)[C@@H](OS(=O)(=O)O)[C@H](OS(=O)(=O)O)[C@@H]1OS(=O)(=O)O)c1ccccc1`, the Kd was 97 µM in assay [1], 240 µM in assay [2] and 402 µM in assay [3].

As for `CC(=O)N(CC(=O)NCCO[C@H]1O[C@H](COS(=O)(=O)O)[C@@H](OS(=O)(=O)O)[C@H](OS(=O)(=O)O)[C@@H]1OS(=O)(=O)O)Cc1ccccc1`, the Kd in assay [1] is 25 µM; in assay [2], 287 µM; in assay [3] it was 76.6 µM.

Regarding `CC(=O)N(CCc1ccccc1)CC(=O)NCCO[C@H]1O[C@H](COS(=O)(=O)O)[C@@H](OS(=O)(=O)O)[C@H](OS(=O)(=O)O)[C@@H]1OS(=O)(=O)O`, the values for the Kd in assay [1], in assay [2] and in assay [3] were 11.8 µM, 113 µM and 29 µM, respectively.

`O=C(CNC(=O)Cc1cccc(Cl)c1)NCCO[C@H]1O[C@H](COS(=O)(=O)O)[C@@H](OS(=O)(=O)O)[C@H](OS(=O)(=O)O)[C@@H]1OS(=O)(=O)O`: the Kd in assay [1] was 170 µM; in assay [2] it was 837 µM; in assay [3] it was 91 µM.

Consider `CCN(CC(=O)NCCO[C@H]1O[C@H](COS(=O)(=O)O)[C@@H](OS(=O)(=O)O)[C@H](OS(=O)(=O)O)[C@@H]1OS(=O)(=O)O)C(=O)CCC(=O)O`, for which the Kd amounted to 43 µM in assay [1], 122 µM in assay [2] and 40 µM in assay [3].

Turning to `CCN(CC(=O)NCCO[C@H]1O[C@H](COS(=O)(=O)O)[C@@H](OS(=O)(=O)O)[C@H](OS(=O)(=O)O)[C@@H]1OS(=O)(=O)O)C(=O)CCCCC(=O)O`, the figures for the Kd in assay [1], in assay [2] and in assay [3] were 44 µM, 188 µM and 81 µM, respectively.

For `CCN(CC(=O)NCCO[C@H]1O[C@H](COS(=O)(=O)O)[C@@H](OS(=O)(=O)O)[C@H](OS(=O)(=O)O)[C@@H]1OS(=O)(=O)O)C(=O)CCCCCCCCCOS(=O)(=O)O`, the Kd in assay [1] worked out at 20 µM; in assay [2] it was 157 µM; in assay [3] it was 50 µM.

Turning to `CO[C@H]1O[C@H](CN=[N+]=[N-])[C@@H](OS(=O)(=O)O)[C@H](OS(=O)(=O)O)[C@@H]1OS(=O)(=O)O`, the Kd came to 343 µM in assay [1], 210 µM in assay [2] and 630 µM in assay [3].

Regarding `CO[C@H]1O[C@H](COS(=O)(=O)O)[C@@H](OS(=O)(=O)O)[C@H](OS(=O)(=O)O)[C@@H]1OS(=O)(=O)O`, the Kd in assay [3] came to 198 µM.

For orientation: Kd means a measure of binding affinity in units of concentration. Higher therefore signals lower affinity.
